ChEMBL document CHEMBL4043283, “Discovery and Preclinical Development of IIIM-290, an Orally Active Potent Cyclin-Dependent Kinase Inhibitor” (J Med Chem, 2018)
Converted amounts (≈) assume the structure as drawn. The source made the active and inactive calls. The rule behind the calls is not given here.

Assays:
MIA PaCa-2 [1] = test: Growth inhibition of human MIAPaCa2 cells at 10 uM after 48 hrs by MTT assay relative to control; assay type: functional; conditions: MIA PaCa-2, 48 h, read-out: GI
Outline: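 Single-concentration primary screen at 10 μM by MTT assay. Cells were NCI-sourced cancer lines grown in appropriate medium at 37 °C, 95% humidity, 5% CO2. Growth inhibition is expressed relative to control.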

Caco-2 = test: Growth inhibition of human Caco2 cells after 48 hrs by MTT assay; assay type: functional; conditions: Caco-2, 48 h
Outline: (§1)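 Cancer cell lines sourced from the National Cancer Institute (USA). Cells kept in appropriate growth medium at 37 °C, 95% humidity, 5% CO2. Antiproliferation read by tetrazolium (MTT) assay. GI50 values were determined only for compounds selected after an initial single-concentration screen.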

CDK1/Cyclin A = CDK1/Cyclin A (Homo sapiens, UniProt P06493); test: Inhibition of CDK1/cyclin A (unknown origin) after 30 mins in presence of [33P]-gamma-ATP by filter binding assay; assay type: protein-complex assay
[2] = biological target: Cyclin-dependent kinase 7/ cyclin H (Homo sapiens, UniProt P50613); test: Inhibition of CDK7/cyclin H (unknown origin) after 30 mins in presence of [33P]-gamma-ATP by filter binding assay; assay type: protein-complex assay
[3] = biological target: CDK4/Cyclin D3 (Homo sapiens) (UniProt P11802+P30281); test: Inhibition of full length wild type human CDK4/cyclin D3 expressed in mammalian expression system at 0.5 uM by KINOMEscan method relative to control
Outline: (§2)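 Competition binding screen (KINOMEscan) at 0.5 μM; primary binding read out as % of control, lower values indicating stronger interaction.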

[4] = test system: Mast/stem cell growth factor receptor Kit (Homo sapiens), P10721 [A829P]; test: Inhibition of partial length human KIT A829P mutant expressed in mammalian expression system at 0.5 uM by KINOMEscan method relative to control; outline: as §2
[5] = biological target: Non-receptor tyrosine-protein kinase TYK2 (Homo sapiens) (UniProt P29597); test: Inhibition of partial length wild type human Tyk2 expressed in mammalian expression system at 0.5 uM by KINOMEscan method relative to control; outline: as §2
BT-549 = test: Growth inhibition of human BT549 cells after 48 hrs by MTT assay; assay type: functional; conditions: BT-549, 48 h; outline: as §1
COLO 205 = test: Growth inhibition of human COLO205 cells after 48 hrs by MTT assay; assay type: functional; conditions: COLO 205, 48 h; outline: as §1
786-0 = test: Growth inhibition of human 786-0 cells after 48 hrs by MTT assay; assay type: functional; conditions: 786-0, 48 h; outline: as §1
LOX IMVI = test: Growth inhibition of human LOXIMVI cells after 48 hrs by MTT assay; assay type: functional; outline: as §1
OVCAR-4 = test: Growth inhibition of human OVCAR4 cells after 48 hrs by MTT assay; assay type: functional; conditions: OVCAR-4, 48 h; outline: as §1
A549 = test: Growth inhibition of human A549 cells after 48 hrs by MTT assay; assay type: functional; conditions: A549, 48 h; outline: as §1
HOP-92 = test: Growth inhibition of human HOP92 cells after 48 hrs by MTT assay; assay type: functional; conditions: HOP-92, 48 h; outline: as §1
MIA PaCa-2 [6] = test: Disruption of mitochondrial membrane potential in human MIAPaCa2 cells by Rh123 dye-based assay; assay type: functional, cell-based
[7] = Thermodynamic equilibrium solubility of compound in water after 5 hrs by shake flask method; assay type: physicochemical; conditions: read-out: Therm_solubility
[8] = Protein binding in human plasma at 3 uM after 5 hrs by equilibrium dialysis method; assay type: ADME, cell-free; conditions: read-out: PPB (converted)
serum albumin = serum albumin (Homo sapiens, UniProt P02768); test: Binding affinity to human serum albumin; assay type: ADME; conditions: read-out: PB (converted)
Cytochrome P450 2C9 = Cytochrome P450 2C9 (Homo sapiens, UniProt P11712); test: Inhibition of human CYP2C9 using fluorogenic substrate preincubated with co-factor for 10 mins followed by enzyme-substrate addition by fluorometric method; assay type: ADME
Outline: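 Cofactor plus test item or vehicle, in triplicate, preincubated 10 min at 37 °C; prewarmed enzyme–substrate mix added and incubated at 37 °C with shaking. Quench: acetonitrile (CYP2C19, CYP3A4) or 0.25 M Tris in 60% methanol (CYP2C9, CYP2D6). Metabolite fluorescence read; % inhibition computed against enzyme controls and enzyme-free blanks.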

[9] = Intrinsic clearance in monkey liver microsomes assessed per mg of protein at 100 uM after 30 mins by LC-MS/MS analysis; assay type: ADME, Macaca mulatta, microsome; conditions: rhesus monkey, read-out: CLH
[10] = Volume of distribution in BALB/c mouse at 1 mg/kg, iv by LC-MS/MS analysis; assay type: ADME, organism-based; conditions: in vivo
[11] = Tmax in BALB/c mouse at 30 mg/kg, po by LC-MS/MS analysis; assay type: ADME, organism-based; conditions: in vivo
[12] = Half life in Sprague-Dawley rat at 3 mg/kg, po by LC-MS/MS analysis; assay type: ADME, organism-based; conditions: in vivo
[13] = Half life in Sprague-Dawley rat at 30 mg/kg, po by LC-MS/MS analysis; assay type: ADME, organism-based; conditions: in vivo
[14] = Pancreas to plasma partition coefficient, Kp of the compound in Sprague-Dawley rat at 30 mg/kg, po measured at 0.5 hrs; assay type: ADME, organism-based; conditions: pancreas and plasma
MOLT-4 = test: Antitumor activity against human MOLT4 cells xenografted in CD1 nude mouse assessed as tumor growth inhibition at 50 mg/kg, po qd administered on day 10 to 25 post tumor inoculation relative to control; assay type: functional; conditions: MOLT-4, po, 240 h, read-out: TGI
Mus musculus [15] = test: Toxicity in CD1 nude mouse xenografted with human HCT116 cells assessed as mortality at 50 mg/kg, po qd administered on day 10 to 25 post tumor inoculation; assay type: organism-based; conditions: in vivo
Mus musculus [16] = test: Toxicity in CD1 nude mouse xenografted with human HCT116 cells assessed as change in body weight at 25 to 50 mg/kg, po qd administered on day 10 to 25 post tumor inoculation; assay type: organism-based; conditions: in vivo
[17] = Ratio of Cmax in Sprague-Dawley rat at 30 mg/kg, po to GI50 for human MIAPaCa2 cells
[18] = Efflux ratio of apparent permeability across basolateral to apical side over apical to basolateral side in human Caco2 cells after 90 mins by LC-MS/MS analysis; assay type: ADME, cell-based; conditions: Caco-2
Outline: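 Caco-2 monolayers cultured for 21 days. Test compound applied in HBSS buffer with 10 mM HEPES. Samples drawn from both the apical and basolateral chambers.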

Salmonella typhimurium [19] = test: Mutagenicity in Salmonella typhimurium TA1535 at 50 ug/plate in presence of liver S9 fraction by Ames test; assay type: toxicity; conditions: salmonella enterica subsp. enterica serovar typhimurium
Salmonella typhimurium [20] = test: Mutagenicity in Salmonella typhimurium TA98 at 50 ug/plate in presence of liver S9 fraction by Ames test; assay type: toxicity; conditions: salmonella enterica subsp. enterica serovar typhimurium
Salmonella typhimurium [21] = test: Mutagenicity in Salmonella typhimurium TA100 at 50 ug/plate in presence of liver S9 fraction by Ames test; assay type: toxicity; conditions: salmonella enterica subsp. enterica serovar typhimurium
Salmonella typhimurium [22] = test: Mutagenicity in Salmonella typhimurium TA1535 at 50 ug/plate in absence of liver S9 fraction by Ames test; assay type: toxicity; conditions: salmonella enterica subsp. enterica serovar typhimurium
Salmonella typhimurium [23] = test: Mutagenicity in Salmonella typhimurium TA98 at 50 ug/plate in absence of liver S9 fraction by Ames test; assay type: toxicity; conditions: salmonella enterica subsp. enterica serovar typhimurium
Salmonella typhimurium [24] = test: Mutagenicity in Salmonella typhimurium TA100 at 50 ug/plate in absence of liver S9 fraction by Ames test; assay type: toxicity; conditions: salmonella enterica subsp. enterica serovar typhimurium
[25] = Acute toxicity in po dosed Wistar rat assessed as mortality; assay type: organism-based; conditions: in vivo

Chain of Cyclin-dependent kinase 7/ cyclin H (P51946 whole entry): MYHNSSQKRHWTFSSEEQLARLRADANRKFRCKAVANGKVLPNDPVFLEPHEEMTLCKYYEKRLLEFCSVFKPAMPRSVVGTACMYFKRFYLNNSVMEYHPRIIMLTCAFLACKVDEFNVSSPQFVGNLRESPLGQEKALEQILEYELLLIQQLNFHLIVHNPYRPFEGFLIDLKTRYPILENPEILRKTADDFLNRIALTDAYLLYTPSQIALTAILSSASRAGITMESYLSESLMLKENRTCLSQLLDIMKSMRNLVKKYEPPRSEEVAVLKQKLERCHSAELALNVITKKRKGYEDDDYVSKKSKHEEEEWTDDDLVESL
Chain of Cyclin-dependent kinase 7/ cyclin H (P50613 whole entry): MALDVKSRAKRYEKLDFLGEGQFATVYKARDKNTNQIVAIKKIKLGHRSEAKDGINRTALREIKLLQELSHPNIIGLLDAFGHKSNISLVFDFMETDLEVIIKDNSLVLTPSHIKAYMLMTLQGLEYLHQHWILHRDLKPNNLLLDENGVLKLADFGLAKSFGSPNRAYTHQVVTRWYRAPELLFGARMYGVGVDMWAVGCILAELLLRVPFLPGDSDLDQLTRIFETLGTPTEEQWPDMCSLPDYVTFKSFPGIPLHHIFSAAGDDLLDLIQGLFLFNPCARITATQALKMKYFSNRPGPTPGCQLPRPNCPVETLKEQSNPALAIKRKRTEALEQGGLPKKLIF
Chain of Cytochrome P450 2C9 (P11712 whole entry): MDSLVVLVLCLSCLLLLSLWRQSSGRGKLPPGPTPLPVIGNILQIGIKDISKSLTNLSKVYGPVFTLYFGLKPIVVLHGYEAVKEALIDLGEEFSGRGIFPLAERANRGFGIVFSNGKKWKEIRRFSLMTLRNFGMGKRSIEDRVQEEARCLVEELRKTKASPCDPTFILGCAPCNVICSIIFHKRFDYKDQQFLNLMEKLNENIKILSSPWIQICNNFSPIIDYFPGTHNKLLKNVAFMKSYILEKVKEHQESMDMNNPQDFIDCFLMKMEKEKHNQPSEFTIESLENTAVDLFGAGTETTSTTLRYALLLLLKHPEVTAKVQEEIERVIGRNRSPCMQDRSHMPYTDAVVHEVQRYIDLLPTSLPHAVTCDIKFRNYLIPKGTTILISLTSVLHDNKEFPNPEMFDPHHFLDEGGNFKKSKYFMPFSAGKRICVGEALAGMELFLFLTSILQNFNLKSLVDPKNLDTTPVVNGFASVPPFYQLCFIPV
Chain of CDK1/Cyclin A (P06493 whole entry): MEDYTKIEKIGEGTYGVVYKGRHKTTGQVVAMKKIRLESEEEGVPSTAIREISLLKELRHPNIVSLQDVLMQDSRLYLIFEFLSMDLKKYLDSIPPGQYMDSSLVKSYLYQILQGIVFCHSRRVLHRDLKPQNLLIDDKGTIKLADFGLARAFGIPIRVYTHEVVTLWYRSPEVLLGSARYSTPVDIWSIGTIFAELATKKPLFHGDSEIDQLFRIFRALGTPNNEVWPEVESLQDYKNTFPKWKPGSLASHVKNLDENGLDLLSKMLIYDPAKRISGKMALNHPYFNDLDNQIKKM
Chain of CDK1/Cyclin A (P20248 whole entry, further chain): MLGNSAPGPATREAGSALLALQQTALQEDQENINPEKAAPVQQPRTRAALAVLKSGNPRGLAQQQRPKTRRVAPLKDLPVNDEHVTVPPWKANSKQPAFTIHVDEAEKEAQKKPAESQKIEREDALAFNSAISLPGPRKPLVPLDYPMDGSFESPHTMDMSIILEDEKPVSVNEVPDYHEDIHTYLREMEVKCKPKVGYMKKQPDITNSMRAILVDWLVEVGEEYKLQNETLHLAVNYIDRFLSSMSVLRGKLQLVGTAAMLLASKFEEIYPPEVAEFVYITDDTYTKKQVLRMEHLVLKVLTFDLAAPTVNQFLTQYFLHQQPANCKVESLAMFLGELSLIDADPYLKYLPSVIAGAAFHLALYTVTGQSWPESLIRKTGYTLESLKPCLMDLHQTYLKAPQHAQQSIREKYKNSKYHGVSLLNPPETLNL
Chain of Non-receptor tyrosine-protein kinase TYK2 (Homo sapiens) (P29597 whole entry): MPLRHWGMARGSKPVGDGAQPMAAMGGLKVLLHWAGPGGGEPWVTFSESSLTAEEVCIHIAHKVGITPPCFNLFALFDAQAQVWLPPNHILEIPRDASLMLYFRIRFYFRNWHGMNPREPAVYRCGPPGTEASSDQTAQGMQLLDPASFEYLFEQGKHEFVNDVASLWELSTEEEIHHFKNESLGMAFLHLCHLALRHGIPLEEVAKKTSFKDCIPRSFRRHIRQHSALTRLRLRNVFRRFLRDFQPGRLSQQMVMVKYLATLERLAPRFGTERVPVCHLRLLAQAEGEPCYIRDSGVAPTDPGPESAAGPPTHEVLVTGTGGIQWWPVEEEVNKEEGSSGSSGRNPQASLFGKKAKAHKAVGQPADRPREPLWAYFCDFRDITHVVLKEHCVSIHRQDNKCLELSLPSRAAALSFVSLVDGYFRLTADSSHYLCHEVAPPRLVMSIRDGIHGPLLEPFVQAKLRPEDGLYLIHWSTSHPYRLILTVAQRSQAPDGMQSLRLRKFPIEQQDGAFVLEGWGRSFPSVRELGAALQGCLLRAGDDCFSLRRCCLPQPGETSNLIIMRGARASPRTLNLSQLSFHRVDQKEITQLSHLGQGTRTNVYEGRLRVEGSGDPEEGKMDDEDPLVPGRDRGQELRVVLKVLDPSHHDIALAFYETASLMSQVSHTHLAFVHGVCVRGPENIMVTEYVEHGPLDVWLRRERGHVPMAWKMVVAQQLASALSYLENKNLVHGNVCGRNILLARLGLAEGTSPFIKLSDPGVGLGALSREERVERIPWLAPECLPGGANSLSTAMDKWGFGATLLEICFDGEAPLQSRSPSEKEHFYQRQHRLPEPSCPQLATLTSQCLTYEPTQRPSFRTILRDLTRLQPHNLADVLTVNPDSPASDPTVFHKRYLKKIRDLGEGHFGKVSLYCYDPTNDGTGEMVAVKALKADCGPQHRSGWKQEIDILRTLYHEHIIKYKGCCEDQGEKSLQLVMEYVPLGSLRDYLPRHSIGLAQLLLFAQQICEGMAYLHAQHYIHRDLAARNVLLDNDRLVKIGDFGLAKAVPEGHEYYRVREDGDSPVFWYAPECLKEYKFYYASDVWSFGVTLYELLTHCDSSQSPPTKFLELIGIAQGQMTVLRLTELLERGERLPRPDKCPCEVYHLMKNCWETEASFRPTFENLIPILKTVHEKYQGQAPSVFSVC
Chain of Mast/stem cell growth factor receptor Kit (Homo sapiens), P10721 [A829P] (P10721 whole entry A829P): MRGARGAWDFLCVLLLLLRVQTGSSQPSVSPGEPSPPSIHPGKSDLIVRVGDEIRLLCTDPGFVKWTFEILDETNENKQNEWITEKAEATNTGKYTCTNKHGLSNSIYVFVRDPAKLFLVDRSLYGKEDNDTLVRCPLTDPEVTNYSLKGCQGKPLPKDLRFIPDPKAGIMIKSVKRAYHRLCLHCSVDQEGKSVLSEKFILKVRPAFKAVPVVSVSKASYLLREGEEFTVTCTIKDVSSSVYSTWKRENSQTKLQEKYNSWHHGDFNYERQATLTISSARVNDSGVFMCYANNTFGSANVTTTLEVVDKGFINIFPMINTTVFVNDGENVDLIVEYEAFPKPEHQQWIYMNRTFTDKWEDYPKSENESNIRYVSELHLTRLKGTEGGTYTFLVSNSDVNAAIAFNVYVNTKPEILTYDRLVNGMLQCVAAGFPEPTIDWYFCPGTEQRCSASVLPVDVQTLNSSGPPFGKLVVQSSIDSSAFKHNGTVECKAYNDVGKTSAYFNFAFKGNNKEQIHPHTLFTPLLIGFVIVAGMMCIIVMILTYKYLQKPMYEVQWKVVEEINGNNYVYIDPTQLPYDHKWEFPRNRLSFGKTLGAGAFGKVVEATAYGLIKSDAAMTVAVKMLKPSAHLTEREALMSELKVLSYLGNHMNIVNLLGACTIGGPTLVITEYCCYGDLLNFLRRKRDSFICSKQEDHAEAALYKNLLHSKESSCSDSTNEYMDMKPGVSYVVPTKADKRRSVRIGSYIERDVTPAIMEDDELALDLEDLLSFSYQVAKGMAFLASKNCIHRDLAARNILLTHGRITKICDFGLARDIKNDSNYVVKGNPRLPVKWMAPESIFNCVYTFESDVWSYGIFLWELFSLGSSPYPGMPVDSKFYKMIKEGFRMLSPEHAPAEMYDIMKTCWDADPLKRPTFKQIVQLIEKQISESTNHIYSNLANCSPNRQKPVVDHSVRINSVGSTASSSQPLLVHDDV
Chain of serum albumin (P02768 whole entry): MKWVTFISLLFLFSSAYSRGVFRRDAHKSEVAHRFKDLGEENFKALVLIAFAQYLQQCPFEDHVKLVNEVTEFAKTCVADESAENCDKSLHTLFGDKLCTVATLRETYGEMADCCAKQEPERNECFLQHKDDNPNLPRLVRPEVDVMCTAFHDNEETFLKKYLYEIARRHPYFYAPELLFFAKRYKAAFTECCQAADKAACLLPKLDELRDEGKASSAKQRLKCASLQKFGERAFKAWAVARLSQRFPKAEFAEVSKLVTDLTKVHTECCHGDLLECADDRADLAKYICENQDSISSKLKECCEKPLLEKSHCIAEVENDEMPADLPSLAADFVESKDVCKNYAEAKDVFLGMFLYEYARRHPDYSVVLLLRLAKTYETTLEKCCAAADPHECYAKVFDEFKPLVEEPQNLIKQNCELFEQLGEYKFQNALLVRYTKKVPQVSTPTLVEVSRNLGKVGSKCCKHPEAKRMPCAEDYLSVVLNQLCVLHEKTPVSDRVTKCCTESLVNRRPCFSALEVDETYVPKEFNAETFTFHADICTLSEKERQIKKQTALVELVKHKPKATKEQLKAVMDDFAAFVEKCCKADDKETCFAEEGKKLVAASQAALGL

## CN1CC[C@H](c2c(O)cc(O)c3c(=O)cc(/C=C/c4c(Cl)cccc4Cl)oc23)[C@H](O)C1
MIA PaCa-2 [1]
  inhibition of growth at 10 µM: 88%
Caco-2
  GI50: 7 µM
CDK1/Cyclin A
  IC50: 0.00493 µM
[2]
  IC50: 0.711 µM
[3]
  inhibition: > 98%
[4]
  inhibition: > 98%
[5]
  inhibition: > 98%
BT-549
  GI50: 5 µM
COLO 205
  GI50: 7 µM
786-0
  GI50: 6 µM
LOX IMVI
  GI50: 4 µM
OVCAR-4
  GI50: 9 µM
A549
  GI50: 4 µM
HOP-92
  GI50: 3 µM
MIA PaCa-2 [6]
  Activity: Active
[7]
  solubility thermodynamic at 5 h: 0.0203 mg/mL (≈ 43.9 µM)
[8]
  fraction unbound at 5 h, 3 µM: 0.033
Serum albumin
  fraction unbound: 0.033
Cytochrome P450 2C9
  IC50: > 20 µM
[9]
  microsomal CLint at 100 µM: 54.8 µL/min/mg
[10]
  Vd: 26.2 L/kg
[11]
  Tmax: 0.54 h
[12]
  half-life: 4.67 h
[13]
  half-life: 3.23 h
[14]
  Kp at 0.5 h: 5.3
MOLT-4
  inhibition in vivo at 50 mg/kg: 40 to 52%
Mus musculus [15]
  Activity: Non-Toxic
Mus musculus [16]
  Activity: Non-Toxic
[17]
  Ratio: 4
[18]
  efflux ratio at 1.5 h: 1.8
Salmonella typhimurium [19]
  Activity: Non-Toxic
Salmonella typhimurium [20]
  Activity: Non-Toxic
Salmonella typhimurium [21]
  Activity: Non-Toxic
Salmonella typhimurium [22]
  Activity: Non-Toxic
Salmonella typhimurium [23]
  Activity: Non-Toxic
Salmonella typhimurium [24]
  Activity: Non-Toxic
[25]
  LD50: 1000 mg/kg
